Calls of active or inactive are those of the source. The calls are words filed in the database; no cut-off is given here.
Assays:
[1] = Selectivity index, ratio of IC50 for African green monkey Vero cells to IC50 for Trypanosoma cruzi (IRHOD/CO/2008/SN3) amastigotes; type: toxicity, cell-based; conditions: read-out: Ratio IC50
Procedure, shortened: (§1)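 SI calculated as IC50 on Vero cells divided by IC50 on the corresponding parasite form (epimastigote, amastigote or trypomastigote).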

[2] = Selectivity index, ratio of IC50 for African green monkey Vero cells to IC50 for Trypanosoma cruzi (IRHOD/CO/2008/SN3) trypomastigotes; type: toxicity, cell-based; conditions: read-out: Ratio IC50; procedure, shortened: as §1
[3] = tested on: Trypanosoma cruzi; assay: Antitrypanosomal activity against Trypanosoma cruzi (IRHOD/CO/2008/SN3) amastigotes infected in African green monkey Vero cells after 72 hrs by Giemsa staining-based microscopic analysis; type: functional, organism-based
Procedure, shortened: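 SN3 strain. Vero cells in RPMI with 10% inactivated FBS at 37 °C, 5% CO2, seeded at 1 × 10⁴ cells/well on coverslips and grown 2 days. Infected with metacyclic forms at 10:1 for 24 h, then washed. Drugs at 100, 50, 25, 10 and 1 for 72 h. Methanol fixation, Giemsa stain, amastigotes counted over 200 host cells. IC50 by linear regression; mean of four experiments.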

[4] = tested on: Vero; assay: Cytotoxicity against African green monkey Vero cells assessed as cell viability after 72 hrs by propidium iodide staining-based flow cytometric analysis; conditions: Chlorocebus sabaeus
Procedure, shortened: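 Vero cells in RPMI with 10% inactivated FBS at 37 °C, 5% CO2, treated 72 h across 1–100. Stained with propidium iodide, then fluorescein diacetate (100 ng/mL), each 10 min at 28 °C in the dark. Cells spun at 400 g, washed in PBS, analysed by flow cytometry. % viability versus control; IC50 by linear regression.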

[5] = tested on: Trypanosoma cruzi; assay: Antitrypanosomal activity against Trypanosoma cruzi (IRHOD/CO/2008/SN3) trypomastigotes infected in Balb/c albino mouse after 24 hrs by Neubauer chamber counting analysis; type: functional, organism-based
Procedure, shortened: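 Blood taken at the day-7 parasitemia peak from BALB/c mice infected with SN3. Diluted with uninfected murine blood to 4 × 10⁶ trypomastigotes/mL, then 1:2 in RPMI 1640 (2 × 10⁶/mL). Drugs (DMSO stocks) at 100, 50, 25, 10 and 1; incubated 24 h at 4–8 °C. Neubauer chamber counts; IC50 by linear regression; three repeats.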

[6] = Selectivity index, ratio of IC50 for African green monkey Vero cells to IC50 for Trypanosoma cruzi (IRHOD/CO/2008/SN3) epimastigotes; type: toxicity, cell-based; conditions: read-out: Ratio IC50; procedure, shortened: as §1
[7] = tested on: Trypanosoma cruzi; assay: Antitrypanosomal activity against Trypanosoma cruzi (IRHOD/CO/2008/SN3) epimastigotes after 72 hrs by Neubauer chamber counting analysis; type: functional, organism-based
Procedure, shortened: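 SN3 epimastigotes grown in MTL medium with 10% inactivated FBS at 28 °C. Compounds dissolved in DMSO (0.01% final) and added at 100, 50, 25, 10 and 1. Parasites counted at 72 h in a Neubauer haemocytometer. IC50 from linear regression of Kc values; averages of four experiments.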

[8] = tested on: Trypanosoma cruzi; assay: Antitrypanosomal activity against Trypanosoma cruzi (IRHOD/CO/2008/SN3) epimastigotes assessed as change in L-lactate level at IC25 after 96 hrs by [1H]-NMR spectroscopic analysis relative to control; type: functional
Procedure, shortened: (§2)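 Epimastigote cultures started at 5 × 10⁵ cells/mL and given IC25 concentrations, with untreated control cultures. After 96 h at 28 °C, cells spun at 400 g for 10 min. Excreted metabolites in the supernatant identified by ¹H NMR chemical shifts.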

[9] = tested on: Trypanosoma cruzi; assay: Antitrypanosomal activity against Trypanosoma cruzi (IRHOD/CO/2008/SN3) infected in BALB/c mouse assessed as reduction in parasitemia at 1 mg/kg/day, ip treated from day 5 to day 10 post-infection measured on day 14 post-infection; type: functional, organism-based
Procedure, shortened: (§3)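 Female BALB/c mice (groups of three) infected ip with 1 × 10⁵ metacyclic forms. Given 1 mg/kg/day ip for five days (days 5–10 post-infection); infected untreated controls included. Mandibular-vein blood (5 µL) diluted 1:15 in citrate/lysis buffer, with trypomastigotes/mL counted every 3–4 days. Mean values reported.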

[10] = tested on: Trypanosoma cruzi; assay: Antitrypanosomal activity against Trypanosoma cruzi (IRHOD/CO/2008/SN3) epimastigotes assessed as change in ethanol level at IC25 after 96 hrs by [1H]-NMR spectroscopic analysis relative to control; type: functional; procedure, shortened: as §2
[11] = tested on: Trypanosoma cruzi; assay: Antitrypanosomal activity against Trypanosoma cruzi (IRHOD/CO/2008/SN3) infected in BALB/c mouse assessed as reduction in parasitemia at 1 mg/kg/day, ip treated from day 5 to day 10 post-infection measured on day 30 post-infection relative to control; type: functional; parameters: scale not given: the % may be the effect or the level left; conditions: route intraperitoneal; procedure, shortened: as §3
[12] = tested on: Trypanosoma cruzi; assay: Antitrypanosomal activity against Trypanosoma cruzi (IRHOD/CO/2008/SN3) epimastigotes assessed as change in acetate level at IC25 after 96 hrs by [1H]-NMR spectroscopic analysis; type: functional, organism-based; procedure, shortened: as §2
[13] = tested on: Trypanosoma cruzi; assay: Antitrypanosomal activity against Trypanosoma cruzi (IRHOD/CO/2008/SN3) epimastigotes assessed as presence of little electron-dense cytoplasm at IC25 after 96 hrs by transmission electron microscopic analysis; type: functional, organism-based
[14] = tested on: Trypanosoma cruzi; assay: Antitrypanosomal activity against Trypanosoma cruzi (IRHOD/CO/2008/SN3) epimastigotes assessed as change in succinate level at IC25 after 96 hrs by [1H]-NMR spectroscopic analysis relative to control; type: functional; procedure, shortened: as §2
[15] = tested on: Trypanosoma cruzi; assay: Antitrypanosomal activity against Trypanosoma cruzi (IRHOD/CO/2008/SN3) infected in African green monkey Vero cells assessed as reduction in number of trypomastigotes at IC25 treated for 12 hrs followed by compound-washout measured after 10 days by microscopic analysis relative to control; type: functional
Procedure, shortened: (§4)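 Vero cells grown 2 days, then infected with metacyclic forms at 10:1. Drugs at IC25 added immediately after infection for 12 h at 37 °C, 5% CO2, then removed by washing. Cultures grown 10 days with medium renewed every 48 h. Methanol-fixed, Giemsa-stained preparations: % infected cells and amastigotes per infected cell over 200 host cells; trypomastigotes counted in the medium. Means of three experiments.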

[16] = tested on: Trypanosoma cruzi; assay: Antitrypanosomal activity against Trypanosoma cruzi (IRHOD/CO/2008/SN3) epimastigotes assessed as damaged glycosomes at IC25 after 96 hrs by transmission electron microscopic analysis; type: functional, organism-based
[17] = tested on: Trypanosoma cruzi; assay: Antitrypanosomal activity against Trypanosoma cruzi (IRHOD/CO/2008/SN3) epimastigotes assessed as change in L-alanine level at IC25 after 96 hrs by [1H]-NMR spectroscopic analysis relative to control; type: functional; procedure, shortened: as §2
[18] = tested on: Mus musculus; assay: Toxicity in BALB/c mouse assessed as mortality at 1 mg/kg/day, ip; type: organism-based; parameters: route intraperitoneal; conditions: in vivo
Procedure, shortened: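 Female BALB/c mice (6-8 weeks, 20-25 g), groups of three, infected ip with 1 × 10⁵ T. cruzi SN3 metacyclic forms. Dosing ip at 1 mg/kg/day for five consecutive days (days 5-10 post-infection). Controls were uninfected, infected-untreated and uninfected-treated groups. Mice followed to day 120 post-infection, with deaths recorded.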

[19] = tested on: Trypanosoma cruzi; assay: Antitrypanosomal activity against Trypanosoma cruzi (IRHOD/CO/2008/SN3) epimastigotes assessed as damaged mitochondria at IC25 after 96 hrs by transmission electron microscopic analysis; type: functional, organism-based
[20] = tested on: Trypanosoma cruzi; assay: Antitrypanosomal activity against Trypanosoma cruzi (IRHOD/CO/2008/SN3) infected in African green monkey Vero cells assessed as reduction in infection rate at IC25 treated for 12 hrs followed by compound-washout measured after 10 days by microscopic analysis relative to control; type: functional; procedure, shortened: as §4
[21] = tested on: Trypanosoma cruzi; assay: Antitrypanosomal activity against Trypanosoma cruzi (IRHOD/CO/2008/SN3) epimastigotes assessed as parasite death at IC25 after 96 hrs by transmission electron microscopic analysis; type: functional, organism-based
[22] = tested on: Trypanosoma cruzi; assay: Antitrypanosomal activity against Trypanosoma cruzi (IRHOD/CO/2008/SN3) epimastigotes assessed as large vacuolization with lipidic type vacuoles occupying cytoplasm at IC25 after 96 hrs by transmission electron microscopic analysis; type: functional, organism-based
[23] = tested on: Trypanosoma cruzi; assay: Antitrypanosomal activity against Trypanosoma cruzi (IRHOD/CO/2008/SN3) infected in BALB/c mouse assessed as reduction in parasite specific antibodies level at 1 mg/kg/day, ip treated from day 5 to day 10 post-infection measured from day 30 to day 120 post-infection by ELISA; type: functional, organism-based
Procedure, shortened: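 Female BALB/c mice (6–8 weeks, 20–25 g, groups of three) infected ip with 1 × 10⁵ metacyclic forms. Dosed 1 mg/kg/day ip on days 5–10 post-infection; infected untreated controls included. ELISA on blood diluted 1:50 in PBS, using excreted Fe-SOD antigen from epimastigotes, at days 30 and 120. Read-out is ΔA490 (day 120 minus day 30).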

[24] = tested on: Trypanosoma cruzi; assay: Antitrypanosomal activity against Trypanosoma cruzi (IRHOD/CO/2008/SN3) infected in African green monkey Vero cells assessed as reduction in number of amastigotes at IC25 treated for 12 hrs followed by compound-washout measured after 10 days by microscopic analysis relative to control; type: functional; procedure, shortened: as §4

Compound | IC50 [3] [µM] | IC50 [5] [µM] | IC50 [7] [µM] | selectivity ratio [1] | selectivity ratio [2] | IC50 [4] [µM] | selectivity ratio [6] | further results
COc1nn(CCOCCN)c2ccc([N+](=O)[O-])cc12 | 26.5 | 20.7 | 27.3 | 3.3 | 4.2 | 87.2 | 3.2 | 
CNCCOCCn1nc(OCc2ccccc2)c2cc([N+](=O)[O-])ccc21 | 16.6 | 14.5 | 19.1 | 12.9 | 14.7 | 214 | 11.2 | Activity [8]: 17%; Activity [9]: Active; Activity [10]: inactive; Activity [11]: 39%; Activity [12]: inactive; Activity [13]: Active; Activity [14]: 13%; inhibition (INH) [15]: 75%; Activity [16]: Active; Activity [17]: inactive; Activity [18]: Non-toxic; Activity [19]: Active; inhibition (INH) [20]: 78%; Activity [21]: Active; Activity [22]: Active; Activity [23]: Active; inhibition (INH) [24]: 63%
COc1nn(C)c2ccc([N+](=O)[O-])cc12 | 32.6 | 24.8 | 24.7 | 5.6 | 7.4 | 183 | 7.4 | 
Cn1nc(OCc2ccccc2)c2cc([N+](=O)[O-])ccc21 | 14.1 | 12 | 17.6 | 13.7 | 16.1 | 194 | 11 | Activity [8]: 23%; Activity [9]: Active; Activity [10]: 11%; Activity [11]: 33%; Activity [12]: inactive; Activity [13]: Active; Activity [14]: 35%; inhibition (INH) [15]: 80%; Activity [16]: Active; Activity [17]: 19%; Activity [18]: Non-toxic; Activity [19]: Active; inhibition (INH) [20]: 82%; Activity [21]: Active; Activity [22]: Active; Activity [23]: Active; inhibition (INH) [24]: 76%

Second part, led by results:

IC50 [3] [µM] | IC50 [5] [µM] | IC50 [7] [µM] | Compound | selectivity ratio [1] | selectivity ratio [2] | IC50 [4] [µM] | selectivity ratio [6] | further results
23.4 | 20.5 | 26.7 | CNCCOCCn1nc(OC)c2cc([N+](=O)[O-])ccc21 | 3.7 | 4.3 | 87.6 | 3.3 | 
16.5 | 16.5 | 26.6 | CN(CCOCCn1nc(OCc2ccccc2)c2cc([N+](=O)[O-])ccc21)CCOCCn1nc(OCc2ccccc2)c2cc([N+](=O)[O-])ccc21 | 7.8 | 7.8 | 128 | 4.8 | 
27.9 | 20.4 | 24.6 | COc1nn(CCOCCN(C)CCOCCn2nc(OC)c3cc([N+](=O)[O-])ccc32)c2ccc([N+](=O)[O-])cc12 | 4.6 | 6.3 | 130 | 4.1 | 
25.7 | 26.4 | 31.2 | COc1nn(CCOCCNCCOCCn2nc(OC)c3cc([N+](=O)[O-])ccc32)c2ccc([N+](=O)[O-])cc12 | 0.6 | 0.6 | 16.9 | 0.5 | 

Reference: ChEMBL document CHEMBL3124881, “New perspectives on the synthesis and antichagasic activity of 3-alkoxy-1-alkyl-5-nitroindazoles” (Eur J Med Chem, 2014)
